From ChEMBL document CHEMBL1240350, “In vitro activity of CEM-101 against Streptococcus pneumoniae and Streptococcus pyogenes with defined macrolide resistance mechanisms” (Antimicrob Agents Chemother, 2010)
Converted amounts (≈) assume the structure as drawn.

Tests used:
Streptococcus pneumoniae [1] = experiment: Antibacterial activity against penicillin-susceptible Streptococcus pneumoniae after overnight incubation by agar dilution method; assay type: functional
Summary of the method: (§1)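 Agar dilution on Mueller-Hinton agar supplemented with 5% sheep blood. Inoculum 10^4 CFU/spot, incubated overnight at 35°C in ambient air. Test strains were clinical pneumococcal isolates. S. pneumoniae ATCC 49619 was included as the quality control strain in each run. MIC range, MIC50 and MIC90 were reported for each susceptibility category.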

Streptococcus pneumoniae [2] = experiment: Antibacterial activity against penicillin-intermediate Streptococcus pneumoniae after overnight incubation by agar dilution method; assay type: functional
Summary of the method: (§2)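 Agar dilution on Mueller-Hinton agar supplemented with 5% sheep blood, inoculum 10^4 CFU/spot, read after overnight incubation at 35°C in ambient air. Clinical isolates with defined genotypes; S. pneumoniae ATCC 49619 quality control strain included in each run. MIC50/MIC90 are MICs inhibiting 50% and 90% of isolates.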

Streptococcus pneumoniae [3] = experiment: Antibacterial activity against penicillin-resistant Streptococcus pneumoniae after overnight incubation by agar dilution method; assay type: functional; summary of the method: as §1
Streptococcus pneumoniae [4] = experiment: Antibacterial activity against Streptococcus pneumoniae harboring erm(B) and mef(A) gene after overnight incubation by agar dilution method; assay type: functional
Summary of the method: (§3)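 Clinical isolates collected 1998–2008, with macrolide-resistance genes confirmed by PCR. MICs by agar dilution on Mueller-Hinton agar with 5% sheep blood. Inoculum 10^4 CFU/spot, incubated overnight at 35°C in ambient air. S. pneumoniae ATCC 49619 was the quality-control strain in every run.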

Streptococcus pneumoniae [5] = experiment: Antibacterial activity against Streptococcus pneumoniae harboring mutation in 23S rRNA after overnight incubation by agar dilution method; assay type: functional; summary of the method: as §3
Streptococcus pneumoniae [6] = experiment: Antibacterial activity against macrolide-resistant Streptococcus pneumoniae harboring mef(A) gene after overnight incubation by agar dilution method; assay type: functional
Summary of the method: (§4)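 Agar dilution MICs on Mueller-Hinton agar with 5% sheep blood. Inoculum 10^4 CFU/spot, incubated overnight at 35°C in ambient air. Clinical S. pneumoniae or group A streptococcal isolates; resistance genotypes (erm(B), erm(A), mef(A)/mef(E)) were assigned by PCR. S. pneumoniae ATCC 49619 served as QC strain in each run. Range, MIC50 and MIC90 reported per phenotype group.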

Streptococcus pneumoniae [7] = experiment: Antibacterial activity against macrolide-resistant Streptococcus pneumoniae harboring erm(B) and mef(A) gene after overnight incubation by agar dilution method; assay type: functional; summary of the method: as §4
Streptococcus pyogenes [8] = experiment: Antibacterial activity against macrolide-susceptible Streptococcus pyogenes after overnight incubation by agar dilution method; assay type: functional; summary of the method: as §2
Streptococcus pyogenes [9] = experiment: Antibacterial activity against Streptococcus pyogenes harboring erm(B) gene after overnight incubation by agar dilution method; assay type: functional; summary of the method: as §3
Streptococcus pyogenes [10] = experiment: Antibacterial activity against Streptococcus pyogenes harboring erm(A) gene after overnight incubation by agar dilution method; assay type: functional; summary of the method: as §3
Streptococcus pyogenes [11] = experiment: Antibacterial activity against macrolide-resistant Streptococcus pyogenes harboring erm(B) gene after overnight incubation by agar dilution method; assay type: functional; summary of the method: as §4
Streptococcus pyogenes [12] = experiment: Antibacterial activity against macrolide-resistant Streptococcus pyogenes harboring mef(A) gene after overnight incubation by agar dilution method; assay type: functional; summary of the method: as §4
Streptococcus pyogenes [13] = experiment: Antibacterial activity against macrolide-resistant Streptococcus pyogenes harboring erm(A) gene after overnight incubation by agar dilution method; assay type: functional; summary of the method: as §4
Streptococcus pneumoniae [14] = experiment: Antibacterial activity against macrolide-susceptible Streptococcus pneumoniae 1077 after 15 passages and 10 compound-free subculturing by retest method; assay type: functional
Streptococcus pneumoniae [15] = experiment: Antibacterial activity against macrolide-resistant Streptococcus pneumoniae 3665 harboring mef(A) gene after 26 passages and 10 compound-free subculturing by retest method; assay type: functional
Streptococcus pneumoniae [16] = experiment: Antibacterial activity against macrolide-resistant Streptococcus pneumoniae 1076 harboring erm(B) and mef(A) gene after 14 passages and 10 compound-free subculturing by retest method; assay type: functional
Summary of the method: (§5)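 Multistep selection by daily serial passage in subinhibitory drug concentrations. Medium was cation-adjusted Mueller-Hinton broth plus 5% lysed horse blood. Each day the next inoculum came from the tube 1–2 dilutions below the MIC whose turbidity matched the growth control, for up to 50 days. Clone MICs by CLSI macrodilution; identity to the parent confirmed by SmaI PFGE.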

Streptococcus pneumoniae [17] = experiment: Antibacterial activity against macrolide-resistant Streptococcus pneumoniae 1635 harboring erm(A) gene after 49 passages and 10 compound-free subculturing by retest method; assay type: functional; summary of the method: as §5
Streptococcus pneumoniae [18] = experiment: Antibacterial activity against macrolide-resistant Streptococcus pneumoniae 24 harboring erm(B) gene after overnight incubation by agar dilution method; assay type: functional
Streptococcus pneumoniae [19] = experiment: Antibacterial activity against macrolide-resistant Streptococcus pneumoniae 2686 harboring mutation in L4 ribosomal protein after 14 passages and 10 compound-free subculturing by retest method; assay type: functional
Streptococcus pneumoniae [20] = experiment: Antibacterial activity against macrolide-resistant Streptococcus pneumoniae 2686 harboring mutation in L4 ribosomal protein after 25 passages and 10 compound-free subculturing by retest method; assay type: functional
Streptococcus pneumoniae [21] = experiment: Antibacterial activity against macrolide-susceptible Streptococcus pneumoniae 7127 harboring S20N mutation in L4 ribosomal protein and A105V mutation in L22 ribosomal protein after 16 passages and 10 compound-free subculturing by retest method; assay type: functional
Streptococcus pneumoniae [22] = experiment: Antibacterial activity against macrolide-susceptible Streptococcus pneumoniae 7127 harboring S20N mutation in L4 ribosomal protein and A105V mutation in L22 ribosomal protein after 15 passages and 10 compound-free subculturing by retest method; assay type: functional
Streptococcus pneumoniae [23] = experiment: Antibacterial activity against macrolide-resistant Streptococcus pneumoniae 3009 harboring mutation in 23S rRNA after 20 passages and 10 compound-free subculturing by retest method; assay type: functional
Streptococcus pneumoniae [24] = experiment: Antibacterial activity against macrolide-resistant Streptococcus pneumoniae 3665 harboring mef(A) gene after overnight incubation by agar dilution method; assay type: functional
Streptococcus pneumoniae [25] = experiment: Antibacterial activity against macrolide-resistant Streptococcus pneumoniae 1076 harboring erm(B) and mef(A) gene after overnight incubation by agar dilution method; assay type: functional
Streptococcus pneumoniae [26] = experiment: Antibacterial activity against macrolide-resistant Streptococcus pneumoniae 2686 harboring mutation in L4 ribosomal protein after overnight incubation by agar dilution method; assay type: functional
Streptococcus pneumoniae [27] = experiment: Antibacterial activity against macrolide-resistant Streptococcus pneumoniae 3009 harboring mutation in 23S rRNA after overnight incubation by agar dilution method; assay type: functional
Streptococcus pyogenes [28] = experiment: Antibacterial activity against macrolide-susceptible Streptococcus pyogenes 2132 after overnight incubation by agar dilution method
Streptococcus pyogenes [29] = experiment: Antibacterial activity against macrolide-resistant Streptococcus pyogenes 2368 harboring erm(B) gene after overnight incubation by agar dilution method
Streptococcus pyogenes [30] = experiment: Antibacterial activity against macrolide-susceptible Streptococcus pyogenes 2132 after 50 passages following overnight incubation by agar dilution method
Streptococcus pyogenes [31] = experiment: Antibacterial activity against macrolide-resistant Streptococcus pyogenes 2094 harboring erm(A) gene after 5 passages and 10 compound-free subculturing by retest method
Streptococcus pyogenes [32] = experiment: Antibacterial activity against macrolide-resistant Streptococcus pyogenes 2011 harboring mef(A) gene after 35 passages and 10 compound-free subculturing by retest method
Streptococcus pyogenes [33] = experiment: Antibacterial activity against macrolide-resistant Streptococcus pyogenes 237 harboring mutation in L4 ribosomal protein after 50 passages following overnight incubation by agar dilution method

## CCC[C@@H]1C[C@@H](C(=O)N[C@@H]([C@H]2O[C@H](SC)[C@H](O)[C@@H](O)[C@H]2O)[C@H](C)Cl)N(C)C1 [CLINDAMYCIN]
Streptococcus pneumoniae [1]
  MIC50: 0.06 µg/mL (≈ 0.141 µM)
  MIC90: > 64 µg/mL
Streptococcus pneumoniae [2]
  MIC50: 0.125 µg/mL (≈ 0.294 µM)
  MIC90: > 64 µg/mL
Streptococcus pneumoniae [3]
  MIC50: 0.06 µg/mL (≈ 0.141 µM)
Streptococcus pneumoniae [4]
  MIC50: 0.06 µg/mL (≈ 0.141 µM)
Streptococcus pneumoniae [5]
  MIC: 0.03 µg/mL (≈ 0.0706 µM)
Streptococcus pneumoniae [6]
  MIC50: 0.06 µg/mL (≈ 0.141 µM)
  MIC90: 0.06 µg/mL (≈ 0.141 µM)
Streptococcus pneumoniae [7]
  MIC50: 0.06 µg/mL (≈ 0.141 µM)
Streptococcus pyogenes [8]
  MIC50: 0.06 µg/mL (≈ 0.141 µM)
  MIC90: 0.06 µg/mL (≈ 0.141 µM)
Streptococcus pyogenes [9]
  MIC50: > 64 µg/mL
  MIC90: > 64 µg/mL
Streptococcus pyogenes [10]
  MIC50: 0.125 µg/mL (≈ 0.294 µM)
  MIC90: 0.25 µg/mL (≈ 0.588 µM)
Streptococcus pyogenes [11]
  MIC50: > 64 µg/mL
  MIC90: > 64 µg/mL
Streptococcus pyogenes [12]
  MIC50: 0.06 µg/mL (≈ 0.141 µM)
  MIC90: 0.125 µg/mL (≈ 0.294 µM)
Streptococcus pyogenes [13]
  MIC50: 0.125 µg/mL (≈ 0.294 µM)
  MIC90: 0.25 µg/mL (≈ 0.588 µM)
Streptococcus pneumoniae [14]
  MIC: 8 µg/mL (≈ 18.8 µM)
Streptococcus pneumoniae [15]
  MIC: 0.03 µg/mL (≈ 0.0706 µM)
Streptococcus pneumoniae [16]
  MIC: > 64 µg/mL
Streptococcus pneumoniae [17]
  MIC: 0.25 µg/mL (≈ 0.588 µM)
Streptococcus pneumoniae [18]
  MIC: > 64 µg/mL
Streptococcus pneumoniae [19]
  MIC: 0.03 µg/mL (≈ 0.0706 µM)
Streptococcus pneumoniae [20]
  MIC: 0.03 µg/mL (≈ 0.0706 µM)
Streptococcus pneumoniae [21]
  MIC: 0.03 µg/mL (≈ 0.0706 µM)
Streptococcus pneumoniae [22]
  MIC: 1 µg/mL (≈ 2.35 µM)
Streptococcus pneumoniae [23]
  MIC: 1 µg/mL (≈ 2.35 µM)
Streptococcus pneumoniae [24]
  MIC: 0.016 µg/mL (≈ 0.0376 µM)
Streptococcus pneumoniae [25]
  MIC: 64 µg/mL (≈ 151 µM)
Streptococcus pneumoniae [26]
  MIC: 0.03 µg/mL (≈ 0.0706 µM)
Streptococcus pneumoniae [27]
  MIC: 1 µg/mL (≈ 2.35 µM)
Streptococcus pyogenes [28]
  MIC: 0.06 µg/mL (≈ 0.141 µM)
Streptococcus pyogenes [29]
  MIC: > 64 µg/mL
Streptococcus pyogenes [30]
  MIC: 0.06 µg/mL (≈ 0.141 µM)
Streptococcus pyogenes [31]
  MIC: 0.06 µg/mL (≈ 0.141 µM)
Streptococcus pyogenes [32]
  MIC: 0.06 µg/mL (≈ 0.141 µM)

## CC[C@H]1OC(=O)[C@H](C)[C@@H](O[C@H]2C[C@@](C)(OC)[C@@H](O)[C@H](C)O2)[C@H](C)[C@@H](O[C@@H]2O[C@H](C)C[C@H](N(C)C)[C@H]2O)[C@](C)(O)C[C@@H](C)CN(C)[C@H](C)[C@@H](O)[C@]1(C)O [AZITHROMYCIN]
Streptococcus pneumoniae [1]
  MIC50: 4 µg/mL (≈ 5.34 µM)
  MIC90: > 64 µg/mL
Streptococcus pneumoniae [2]
  MIC50: > 64 µg/mL
  MIC90: > 64 µg/mL
Streptococcus pneumoniae [5]
  MIC: 32 µg/mL (≈ 42.7 µM)
Streptococcus pneumoniae [6]
  MIC50: 4 µg/mL (≈ 5.34 µM)
  MIC90: 8 µg/mL (≈ 10.7 µM)
Streptococcus pyogenes [8]
  MIC50: 0.125 µg/mL (≈ 0.167 µM)
  MIC90: 0.25 µg/mL (≈ 0.334 µM)
Streptococcus pyogenes [9]
  MIC50: > 64 µg/mL
  MIC90: > 64 µg/mL
Streptococcus pyogenes [10]
  MIC50: 16 µg/mL (≈ 21.4 µM)
  MIC90: > 64 µg/mL
Streptococcus pyogenes [11]
  MIC50: > 64 µg/mL
  MIC90: > 64 µg/mL
Streptococcus pyogenes [12]
  MIC50: 8 µg/mL (≈ 10.7 µM)
  MIC90: 8 µg/mL (≈ 10.7 µM)
Streptococcus pyogenes [13]
  MIC50: 16 µg/mL (≈ 21.4 µM)
  MIC90: > 64 µg/mL
Streptococcus pneumoniae [14]
  MIC: > 64 µg/mL
Streptococcus pneumoniae [15]
  MIC: 8 µg/mL (≈ 10.7 µM)
Streptococcus pneumoniae [16]
  MIC: > 64 µg/mL
Streptococcus pneumoniae [17]
  MIC: > 64 µg/mL
Streptococcus pneumoniae [18]
  MIC: > 64 µg/mL
Streptococcus pneumoniae [19]
  MIC: > 64 µg/mL
Streptococcus pneumoniae [20]
  MIC: > 64 µg/mL
Streptococcus pneumoniae [21]
  MIC: 0.06 µg/mL (≈ 0.0801 µM)
Streptococcus pneumoniae [22]
  MIC: > 64 µg/mL
Streptococcus pneumoniae [23]
  MIC: > 64 µg/mL
Streptococcus pneumoniae [24]
  MIC: 8 µg/mL (≈ 10.7 µM)
Streptococcus pneumoniae [25]
  MIC: > 64 µg/mL
Streptococcus pneumoniae [26]
  MIC: > 64 µg/mL
Streptococcus pneumoniae [27]
  MIC: > 64 µg/mL
Streptococcus pyogenes [28]
  MIC: 0.06 µg/mL (≈ 0.0801 µM)
Streptococcus pyogenes [29]
  MIC: > 64 µg/mL
Streptococcus pyogenes [31]
  MIC: > 64 µg/mL
Streptococcus pyogenes [32]
  MIC: 16 µg/mL (≈ 21.4 µM)
Streptococcus pyogenes [33]
  MIC: 8 µg/mL (≈ 10.7 µM)
